Experimental data as given in ChEMBL document CHEMBL3600321, “Synthesis and antifungal evaluation of head-to-head and head-to-tail bisamidine compounds” (Bioorg Med Chem, 2015).
≈ marks a conversion by molar mass, not a printed value. Calls of active or inactive are those of the source. The calls are words filed in the database; no cut-off is given here.

Key:
[1] = test system: Pichia kudriavzevii; assay: Antifungal activity against Candida krusei WTBF-51 by microbroth dilution method; type: functional
[2] = test system: Candida parapsilosis; assay: Antifungal activity against Candida parapsilosis ATCC 90018 WTBF-88 by microbroth dilution method; type: functional; settings: Lodderomyces parapsilosis
Outline: (§1)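 CLSI microbroth dilution in RPMI 1640 with L-glutamine. MIC values are geometric means of three independent assays.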

[3] = test system: Candida albicans; assay: Fungicidal activity against Candida albicans WTBF-50 assessed as inhibition of RNA biosynthesis after 90 mins by [3H]-uridine incorporation assay; type: functional, organism-based
Outline: (§2)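 C. albicans was grown in RPMI at 37 °C to OD600 of about 1, then mixed with 2-fold serial dilutions of compound and one 3H precursor at 10 μCi/ml final. Incubation ran 90 min at 37 °C, about one doubling. TCA precipitate was filter-collected and scintillation-counted. Each concentration was tested in triplicate. Incorporation relative to untreated control was fitted with a four-parameter curve to give the IC50.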

[4] = test system: Candida albicans; assay: Fungicidal activity against Candida albicans WTBF-50 assessed as inhibition of lipid biosynthesis after 90 mins by [3H]-acetate incorporation assay; type: functional, organism-based; outline: as §2
[5] = test system: Cryptococcus neoformans; assay: Antifungal activity against Cryptococcus neoformans Cn18 (Serotype C) WTBF-106 by microbroth dilution method; type: functional
Outline: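 Microbroth dilution per the CLSI protocol, run in Sabouraud Dextrose Broth in place of RPMI. MIC values are geometric means of three independent assays.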

[6] = test system: Candida albicans; assay: Fungicidal activity against Candida albicans WTBF-50 assessed as inhibition of DNA and RNA biosynthesis after 90 mins by [3H]-adenine incorporation assay; type: functional, organism-based; outline: as §2
[7] = test system: Candida albicans; assay: Fungicidal activity against Candida albicans WTBF-50 assessed as inhibition of protein biosynthesis after 90 mins by [3H]-leucine incorporation assay; type: functional, organism-based; outline: as §2
[8] = test system: Candida albicans; assay: Fungicidal activity against Candida albicans WTBF-50 assessed as inhibition of cell wall biosynthesis after 90 mins by [3H]-glucosamine incorporation assay; type: functional, organism-based; outline: as §2
[9] = test system: Nakaseomyces glabratus; assay: Antifungal activity against Candida glabrata ATCC 90030 WTBF-86 by microbroth dilution method; type: functional; outline: as §1
[10] = test system: Candida albicans; assay: Antifungal activity against Candida albicans WTBF-50 by microbroth dilution method; type: functional; outline: as §1
[11] = test system: Candida albicans; assay: Ratio of IC50 for inhibition of cell wall biosynthesis in Candida albicans WTBF-50 by [3H]-glucosamine incorporation assay to IC50 for inhibition of DNA and RNA biosynthesis in Candida albicans WTBF-50 by [3H]-adenine incorporation assay; type: functional
Outline: (§3)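 The ratio was formed from IC50 values of the 3H-precursor incorporation assay: C. albicans at OD600 of about 1 in RPMI, serial compound dilutions, 10 μCi/ml final label, 90 min at 37 °C. TCA precipitate was scintillation-counted, triplicates were run, and IC50 came from a four-parameter fit.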

[12] = test system: HeLa; assay: Cytotoxicity against human HeLa cells assessed as cell viability after 72 hrs by MTS assay; type: cell-based
[13] = test system: Candida albicans; assay: Ratio of IC50 for inhibition of RNA biosynthesis in Candida albicans WTBF-50 by [3H]-uridine incorporation assay to IC50 for inhibition of DNA and RNA biosynthesis in Candida albicans WTBF-50 by [3H]-adenine incorporation assay; type: functional; outline: as §3
[14] = Metabolic stability in liver microsomes (unknown origin); type: ADME
[15] = test system: Candida albicans; assay: Fungicidal activity against Candida albicans WTBF-50 assessed as log10 reduction in CFU/ml at 1 x MIC measured within 24 hrs; type: functional
Outline: (§4)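 C. albicans was grown in RPMI at 37 °C to OD600 of about 1. […] Samples taken at intervals were serially diluted and plated on Sabouraud agar, and cfu/ml was counted.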

[16] = test system: Candida albicans; assay: Fungicidal activity against Candida albicans WTBF-50 assessed as log10 reduction in CFU/ml at 2 x MIC measured within 24 hrs; type: functional; outline: as §4
[17] = test system: Candida albicans; assay: Fungicidal activity against Candida albicans WTBF-50 assessed as log10 reduction in CFU/ml at 4 x MIC measured within 4 hrs; type: functional; outline: as §4
[18] = test system: Candida albicans; assay: Fungicidal activity against Candida albicans WTBF-50 assessed as decrease in number of viable cells measured within 4 to 24 hrs; type: functional, organism-based; outline: as §4
[19] = test system: Candida albicans; assay: Fungicidal activity against Candida albicans WTBF-50 assessed as log10 reduction in CFU/ml at 1 x MIC measured within 4 hrs; type: functional; outline: as §4
[20] = test system: Candida albicans; assay: Fungicidal activity against Candida albicans WTBF-50 assessed as decrease in number of viable cells at 4 x MIC measured within 4 to 24 hrs; type: functional, organism-based; outline: as §4
[21] = test system: Candida albicans; assay: Binding affinity to DNA in Candida albicans WTBF-50 at 4 x MIC after 30 mins by Syto9 dye-based fluorescence microscope with GFP filter analysis
Outline: (§5)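 An exponential C. albicans culture was treated for 30 min with bisamidine at 4× MIC or with 33 μM Syto9. Fluorescence microscopy used the DAPI channel for the bisamidine and the GFP channel for Syto9, at 400× magnification.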

[22] = test system: Candida albicans; assay: Binding affinity to DNA in Candida albicans WTBF-50 at 4 x MIC after 30 mins by Syto9 dye-based fluorescence microscope with DAPI filter analysis; outline: as §5

| MIC [2] | MIC [5] | MIC [9] | SMILES | MIC [1] | IC50 [3] | IC50 [4] | IC50 [6] | IC50 [7] | IC50 [8] | MIC [10] | CC50 [12] | Stability [14] | Activity [17] | Activity [18] | also measured |
| --- | --- | --- | --- | --- | --- | --- | --- | --- | --- | --- | --- | --- | --- | --- | --- |
| 12.5 µg/mL (≈ 36.7 µM) | ≥ 100 µg/mL | 3.13 µg/mL (≈ 9.19 µM) | N=C(N)c1ccc(OCCCCCOc2ccc(C(=N)N)cc2)cc1 [PENTAMIDINE] | 19.8 µg/mL (≈ 58.2 µM) | 12.2 µg/mL (≈ 35.8 µM) | > 25 µg/mL | 0.19 µg/mL (≈ 0.558 µM) | > 25 µg/mL | > 25 µg/mL | 25 µg/mL (≈ 73.4 µM) |  |  |  |  |  |
| 0.16 µg/mL | 0.98 µg/mL | 0.06 µg/mL | CC(=O)O.c1cc2cc(-c3ccc(-c4c[nH]c5cc(C6=NCCCN6)ccc45)cc3)[nH]c2cc1C1=NCCCN1 | 0.25 µg/mL | 0.56 µg/mL | ≥ 2 µg/mL | 0.02 µg/mL | 0.86 µg/mL | 0.87 µg/mL | 0.25 µg/mL | 2.4 µg/mL | Stable | >3 log10CFU/ml | Dose-dependent effect | Ratio IC50 [11]: 43.5; Ratio IC50 [13]: 30; Activity [15]: 1 log10CFU/ml; Activity [16]: 4 log10CFU/ml |
| 0.31 µg/mL (≈ 0.335 µM) | 32 µg/mL (≈ 34.6 µM) | 0.25 µg/mL (≈ 0.271 µM) | C[C@@H]1[C@H](O)[C@@H](C)/C=C/C=C/C=C/C=C/C=C/C=C/C=C/[C@H](O[C@@H]2O[C@H](C)[C@@H](O)[C@H](N)[C@@H]2O)C[C@@H]2O[C@](O)(C[C@@H](O)C[C@@H](O)[C@H](O)CC[C@@H](O)C[C@@H](O)CC(=O)O[C@H]1C)C[C@H](O)[C@H]2C(=O)O [AMPHOTERICIN B] |  | 0.014 µg/mL (≈ 0.0152 µM) | 0.036 µg/mL (≈ 0.039 µM) | 0.038 µg/mL (≈ 0.0411 µM) | 0.052 µg/mL (≈ 0.0563 µM) | 0.043 µg/mL (≈ 0.0465 µM) |  |  |  |  |  | Activity [20]: Active |
| 0.13 µg/mL | 0.13 µg/mL | 0.06 µg/mL | CC(=O)O.c1cc2cc(-c3ccc(-c4ccc5cc(C6=NCCCN6)oc5c4)cc3)[nH]c2cc1C1=NCCCN1 | 0.5 µg/mL |  |  |  |  |  | 0.25 µg/mL | 1.5 µg/mL | Stable | >3 log10CFU/ml | Dose-dependent effect |  |
| ≥ 32 µg/mL | 1.59 µg/mL (≈ 3.51 µM) | 1 µg/mL (≈ 2.21 µM) | c1cc2cc(CCCCc3cc4ccc(C5=NCCCN5)cc4[nH]3)[nH]c2cc1C1=NCCCN1 | ≥ 32 µg/mL |  |  |  |  |  | ≥ 32 µg/mL | 14.7 µg/mL (≈ 32.5 µM) | Stable |  |  |  |

More lines, now with the values behind:

| SMILES | MIC [2] | MIC [5] | MIC [9] | MIC [1] | IC50 [3] | IC50 [4] | IC50 [6] | IC50 [7] | IC50 [8] | MIC [10] | CC50 [12] | Stability [14] | Activity [17] | Activity [18] | also measured |
| --- | --- | --- | --- | --- | --- | --- | --- | --- | --- | --- | --- | --- | --- | --- | --- |
| O=C(O)C(F)(F)F.c1cc2cc(-c3ccc(-c4cc5ccc(C6=NCCCN6)cc5[nH]4)cc3)[nH]c2cc1C1=NCCCN1 | 0.1 µg/mL | 0.08 µg/mL | 0.06 µg/mL | 0.13 µg/mL | 0.32 µg/mL | ≥ 2 µg/mL | 0.01 µg/mL | 0.59 µg/mL | 0.59 µg/mL | 0.25 µg/mL | 4 µg/mL | Stable | >3 log10CFU/ml | Dose-dependent effect | Ratio IC50 [11]: 59; Ratio IC50 [13]: 30; Activity [19]: 3 log10CFU/ml |
| O=C(O)C(F)(F)F.c1cc2cc(-c3ccc(-c4cc5ccc(C6=NCCN6)cc5[nH]4)cc3)[nH]c2cc1C1=NCCN1 | 0.63 µg/mL | 2 µg/mL | 0.25 µg/mL | 4 µg/mL |  |  |  |  |  | 10.1 µg/mL | 32.5 µg/mL | Stable |  |  | Activity [21]: Active; Activity [22]: Active |
| Clc1c(-c2ccc(-c3[nH]c4cc(C5=NCCCN5)ccc4c3Cl)cc2)[nH]c2cc(C3=NCCCN3)ccc12.O=C(O)C(F)(F)F | 0.25 µg/mL | 0.78 µg/mL | 0.25 µg/mL | 0.25 µg/mL |  |  |  |  |  | 0.4 µg/mL | 0.65 µg/mL | Stable |  |  |  |
| CC1CNC(c2ccc3cc(-c4ccc(-c5cc6ccc(C7=NC(C)CN7)cc6[nH]5)cc4)[nH]c3c2)=N1.O=C(O)C(F)(F)F (stereo not drawn) | 0.4 µg/mL | 0.25 µg/mL | 0.25 µg/mL | 0.79 µg/mL |  |  |  |  |  | 0.79 µg/mL | 66.5 µg/mL | Stable |  |  |  |
